# How the values were obtained:
# [1] = target: Gamma-secretase; experiment: Inhibition of gamma secretase-mediated amyloid beta40 production in human SH-SY5Y cells overexpressing beta-APP C-terminal SPA4CT by electrochemiluminescent analysis; type: cell-based
# In short: (§1)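 Each compound tested in at least two independent experiments; values reported in μM.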
# [2] = Inhibition of gamma-secretase-mediated notch intracellular domain cleavage in HeLa cells by luciferase reporter gene assay; type: cell-based
# In short: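 Split-luciferase complementation: γ-secretase cleavage of NotchΔE frees NICD fused to N-terminal luciferase, which enters the nucleus and binds RBP-Jk fused to C-terminal luciferase. Total luminescence is read after adding luciferin to lysed cells. At least two independent experiments; values in μM.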
# [3] = target: Gamma-secretase; experiment: Inhibition of gamma secretase-mediated amyloid beta42 production in human SH-SY5Y cells overexpressing beta-APP C-terminal SPA4CT by electrochemiluminescent analysis; type: cell-based; in short: as §1
# [4] = target: Voltage-gated inwardly rectifying potassium channel KCNH2 (Homo sapiens, UniProt Q12809)
# Voltage-gated inwardly rectifying potassium channel KCNH2, sequence (Q12809 whole entry): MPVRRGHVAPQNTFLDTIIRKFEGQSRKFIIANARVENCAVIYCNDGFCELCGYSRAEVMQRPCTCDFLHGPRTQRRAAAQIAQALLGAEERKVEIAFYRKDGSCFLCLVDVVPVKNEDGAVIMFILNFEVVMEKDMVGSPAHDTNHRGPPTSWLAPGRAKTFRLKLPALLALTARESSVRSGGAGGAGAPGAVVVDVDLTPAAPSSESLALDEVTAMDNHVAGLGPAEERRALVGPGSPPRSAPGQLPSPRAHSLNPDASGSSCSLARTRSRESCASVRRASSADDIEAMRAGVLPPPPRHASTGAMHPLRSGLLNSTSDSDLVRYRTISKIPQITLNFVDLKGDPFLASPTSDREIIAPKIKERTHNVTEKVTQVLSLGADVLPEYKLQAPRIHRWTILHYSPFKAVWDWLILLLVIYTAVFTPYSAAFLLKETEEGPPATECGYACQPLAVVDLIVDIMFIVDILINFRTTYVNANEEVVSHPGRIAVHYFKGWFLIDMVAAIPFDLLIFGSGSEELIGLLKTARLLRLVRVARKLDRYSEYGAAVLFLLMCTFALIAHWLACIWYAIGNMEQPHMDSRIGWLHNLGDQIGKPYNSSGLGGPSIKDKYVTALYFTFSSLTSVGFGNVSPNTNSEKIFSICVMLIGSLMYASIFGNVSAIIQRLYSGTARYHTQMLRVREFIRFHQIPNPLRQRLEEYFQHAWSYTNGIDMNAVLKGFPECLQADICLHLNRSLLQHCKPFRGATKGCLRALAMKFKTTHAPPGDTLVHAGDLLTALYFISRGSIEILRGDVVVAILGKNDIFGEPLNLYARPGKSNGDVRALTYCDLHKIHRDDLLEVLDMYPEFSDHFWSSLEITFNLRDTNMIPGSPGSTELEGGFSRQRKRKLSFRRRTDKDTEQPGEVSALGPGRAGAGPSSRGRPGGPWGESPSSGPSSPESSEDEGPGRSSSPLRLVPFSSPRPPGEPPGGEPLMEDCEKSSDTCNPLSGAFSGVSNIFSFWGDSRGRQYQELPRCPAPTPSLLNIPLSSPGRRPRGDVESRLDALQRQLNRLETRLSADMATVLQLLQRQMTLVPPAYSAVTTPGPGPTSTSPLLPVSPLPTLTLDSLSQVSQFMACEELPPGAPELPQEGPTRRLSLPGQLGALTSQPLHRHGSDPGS
Compound,IC50 [1] [nM],IC50 [2] [nM],IC50 [3] [nM],IC50 [4] [nM]
COc1cc(-c2cn(CC(=O)N(CC(F)(F)F)c3ccc4c(c3)OC(F)(F)O4)nn2)ccc1-n1cnc(C)c1,1180,38200,160,–
COc1cc(-c2cn(CC(=O)N(CC(F)(F)F)c3cccc4ccccc34)nn2)ccc1-n1cnc(C)c1,410,45100,90,–
COc1cc(-c2cn(C3CC[C@H]4CCCC[C@@H]4NC3=O)nn2)ccc1-n1cnc(C)c1 (mixture of isomers),3860,> 50000,620,–
COc1cc(-c2cn([C@H]3C[C@@H](C(C)(C)C)CCN(CC(C)(C)C)C3=O)nn2)ccc1-n1cnc(C)c1,840,20000,130,–
COc1cc(-c2cn(CC(=O)N(Cc3ccccc3)[C@H](C)c3ccccc3)nn2)ccc1-n1cnc(C)c1,3010,> 50000,230,–
COc1cc(-c2cn(CC(=O)N(c3ccccc3)C3CCCCC3)nn2)ccc1-n1cnc(C)c1,8710,–,620,–
COc1cc(-c2cn(CC(=O)N(Cc3ccccc3)CC(F)(F)F)nn2)ccc1-n1cnc(C)c1,2430,> 40000,270,–
COc1cc(-c2cn(C3CCCC(C(C)(C)C)NC3=O)nn2)ccc1-n1cnc(C)c1 (racemic),5120,> 50000,480,–
COc1cc(-c2cn(C3CC([Si](C)(C)C)CCNC3=O)nn2)ccc1-n1cnc(C)c1 (racemic),1230,45300,330,–
COc1cc(-c2cn(CC(=O)NC3C4CC5CC(C4)CC3C5)nn2)ccc1-n1cnc(C)c1 (configuration not stated),> 10000,> 50000,680,–
COc1cc(-c2cn(C3C(=O)NC4CCC3C4)nn2)ccc1-n1cnc(C)c1 (racemic),9870,> 50000,1090,–
COc1cc(-c2cn(CC(=O)N(Cc3ccc(F)cc3)C3C4CC5CC(C4)CC3C5)nn2)ccc1-n1cnc(C)c1 (configuration not stated),1900,> 50000,240,250
COc1cc(-c2cn([C@H]3C[C@@H](C(C)(C)C)CCN(CC(F)(F)F)C3=O)nn2)ccc1-n1cnc(C)c1,170,24300,9,–
COc1cc(-c2cn([C@H]3C[C@@H](C(C)(C)C)CCN(CC45CC6CC(CC(C6)C4)C5)C3=O)nn2)ccc1-n1cnc(C)c1,1330,> 50000,240,–
COc1cc(-c2cn(CC(=O)N(Cc3ccccc3)Cc3ccccc3)nn2)ccc1-n1cnc(C)c1,4420,> 50000,370,–
COc1cc(-c2cn([C@H]3CC[C@H](c4ccccc4)CN(Cc4ccccc4)C3=O)nn2)ccc1-n1cnc(C)c1,510,11100,80,–
COc1cc(-c2cn(CC(=O)Nc3ccc4c(c3)OC(F)(F)O4)nn2)ccc1-n1cnc(C)c1,2070,29600,450,–
COc1cc(-c2cn(CC(=O)N(CC(F)(F)F)c3ccc4c(c3)CCC4)nn2)ccc1-n1cnc(C)c1,1250,24600,180,–

Compound,IC50 [1] [nM],IC50 [2] [nM],IC50 [3] [nM],IC50 [4] [nM]
COc1cc(-c2cn(C3CC(C(F)(F)F)CNC3=O)nn2)ccc1-n1cnc(C)c1 (racemic),6160,> 50000,1110,> 30000
COc1cc(-c2cn(C3CC(C4CCCCC4)CCNC3=O)nn2)ccc1-n1cnc(C)c1 (racemic),660,17000,160,3680
COc1cc(-c2cn([C@H]3C[C@@H](C(F)(F)F)CCN(Cc4ccccc4)C3=O)nn2)ccc1-n1cnc(C)c1,420,40800,80,–
COc1cc(-c2cn(CC(=O)N(CC(F)(F)F)c3ccc4ccccc4c3)nn2)ccc1-n1cnc(C)c1,660,48500,80,–
COc1cc(-c2cn(CC(=O)Nc3cccc4ccccc34)nn2)ccc1-n1cnc(C)c1,4850,26700,610,> 10000
COc1cc(-c2cn([C@H]3C[C@@H](c4ccccc4)CCN(CC(F)(F)F)C3=O)nn2)ccc1-n1cnc(C)c1,150,> 50000,20,–
COc1cc(-c2cn(C3CC(C(F)(F)F)CCNC3=O)nn2)ccc1-n1cnc(C)c1 (racemic),9100,> 50000,1270,–
COc1cc(-c2cn(C3CC(C)(C)CCNC3=O)nn2)ccc1-n1cnc(C)c1 (racemic),7420,> 50000,1310,20800
COc1cc(-c2cn(CC(=O)N(C3CCCCC3)C3CCCCC3)nn2)ccc1-n1cnc(C)c1,> 10000,9000,200,–
COc1cc(-c2cn(CC(=O)N3CCC(c4nc5ccccc5o4)CC3)nn2)ccc1-n1cnc(C)c1,> 10000,> 50000,940,10300
COc1cc(-c2cn([C@H]3C[C@@H](C(F)(F)F)CCN(CC(F)(F)F)C3=O)nn2)ccc1-n1cnc(C)c1,210,> 50000,20,–
COc1cc(-c2cn(CC(=O)N([C@H](C)c3ccccc3)[C@H](C)c3ccccc3)nn2)ccc1-n1cnc(C)c1,5170,> 50000,430,–
COc1cc(-c2cn([C@H]3C[C@@H](C(C)(C)C)CCN(Cc4ccccc4)C3=O)nn2)ccc1-n1cnc(C)c1,420,40100,80,–
COc1cc(-c2cn([C@H]3C[C@@H]([Si](C)(C)C)CCN(Cc4ccccc4)C3=O)nn2)ccc1-n1cnc(C)c1,440,10200,70,–
COc1cc(-c2cn([C@H]3C[C@@H](C(F)(F)F)CN(CC(F)(F)F)C3=O)nn2)ccc1-n1cnc(C)c1,1910,> 50000,290,–
COc1cc(-c2cn(C3CCCCNC3=O)nn2)ccc1-n1cnc(C)c1 (racemic),> 10000,> 50000,4420,–
COc1cc(-c2cn(CC(=O)N(c3ccccc3)c3ccccc3)nn2)ccc1-n1cnc(C)c1,> 10000,–,1630,–
COc1cc(-c2cn([C@H]3CCCCN(CC(F)(F)F)C3=O)nn2)ccc1-n1cnc(C)c1,2210,> 50000,300,–
